# Where a name gives a salt, the structure may show the parent alone. The source made the active and inactive calls. The rule behind the calls is not given here.
# Key:
# [1] = molecular target: T1, Voltage-gated inwardly rectifying potassium channel KCNH2 (Homo sapiens, UniProt Q12809); assay: Inhibition of hERG assessed as inhibition of channel current at 180 uM by manual patch clamp analysis; format: toxicity
# THP-1 = assay: Inhibition of LPS-induced IL-23 production in IFN-gamma primed human THP-1 cells preincubated for 1 hr followed by LPS stimulation for 18 hrs by sandwich ELISA; format: functional, cell-based
# [2] = molecular target: T2, Adenosine receptor A3 (Homo sapiens) (UniProt P0DMS8); assay: Inhibition of adenosine A3 receptor (unknown origin) at 500 uM relative to control
# T2 sequence (whole entry): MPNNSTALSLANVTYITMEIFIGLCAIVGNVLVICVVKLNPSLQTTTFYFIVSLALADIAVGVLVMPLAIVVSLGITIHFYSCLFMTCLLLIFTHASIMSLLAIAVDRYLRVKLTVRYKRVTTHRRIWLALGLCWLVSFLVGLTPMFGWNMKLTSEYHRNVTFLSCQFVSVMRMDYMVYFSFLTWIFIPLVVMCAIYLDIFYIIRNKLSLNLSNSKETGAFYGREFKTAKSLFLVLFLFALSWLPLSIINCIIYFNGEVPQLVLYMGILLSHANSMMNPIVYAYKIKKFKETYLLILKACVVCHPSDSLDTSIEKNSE
# [3] = molecular target: Kelch-like ECH-associated protein 1 (Homo sapiens) (UniProt Q14145); assay: Binding affinity to human Keap1 assessed as cysteine labeling at 30 uM incubated for 2 hrs by LC-MS/MS analysis
# Sequence of Kelch-like ECH-associated protein 1 (Homo sapiens) (Q14145 whole entry): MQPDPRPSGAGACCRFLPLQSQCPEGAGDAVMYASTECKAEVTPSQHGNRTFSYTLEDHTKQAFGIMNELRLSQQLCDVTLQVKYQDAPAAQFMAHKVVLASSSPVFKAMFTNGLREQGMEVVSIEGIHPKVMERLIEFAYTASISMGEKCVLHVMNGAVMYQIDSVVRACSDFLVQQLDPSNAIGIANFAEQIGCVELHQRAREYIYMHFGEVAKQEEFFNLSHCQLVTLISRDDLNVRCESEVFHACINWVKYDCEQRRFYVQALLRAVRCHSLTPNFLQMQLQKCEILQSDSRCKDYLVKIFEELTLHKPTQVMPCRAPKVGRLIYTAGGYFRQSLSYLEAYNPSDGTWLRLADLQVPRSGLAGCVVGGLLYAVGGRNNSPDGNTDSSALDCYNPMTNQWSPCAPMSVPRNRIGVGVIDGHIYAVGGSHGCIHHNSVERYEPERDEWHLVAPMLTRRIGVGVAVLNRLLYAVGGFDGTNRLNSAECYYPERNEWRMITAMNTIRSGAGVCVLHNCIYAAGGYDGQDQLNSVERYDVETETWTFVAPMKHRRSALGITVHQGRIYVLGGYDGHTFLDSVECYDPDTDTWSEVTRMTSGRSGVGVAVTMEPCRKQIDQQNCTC
# [4] = molecular target: 5-hydroxytryptamine receptor 2B (Homo sapiens) (UniProt P41595); assay: Inhibition of 5-HT2B receptor (unknown origin) at 500 uM relative to control
# Sequence of 5-hydroxytryptamine receptor 2B (Homo sapiens) (P41595 whole entry): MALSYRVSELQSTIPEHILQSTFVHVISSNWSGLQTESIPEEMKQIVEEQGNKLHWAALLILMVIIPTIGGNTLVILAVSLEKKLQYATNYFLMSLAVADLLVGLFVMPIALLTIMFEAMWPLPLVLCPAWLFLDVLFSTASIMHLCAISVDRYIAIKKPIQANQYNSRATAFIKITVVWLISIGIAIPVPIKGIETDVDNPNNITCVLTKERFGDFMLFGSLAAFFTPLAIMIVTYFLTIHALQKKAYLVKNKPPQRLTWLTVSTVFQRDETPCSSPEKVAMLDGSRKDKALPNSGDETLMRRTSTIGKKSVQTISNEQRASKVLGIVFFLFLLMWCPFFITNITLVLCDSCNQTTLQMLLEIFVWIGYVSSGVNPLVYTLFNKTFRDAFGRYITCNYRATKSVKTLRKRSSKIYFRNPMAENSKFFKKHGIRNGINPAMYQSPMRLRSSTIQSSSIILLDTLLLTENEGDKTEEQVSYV
# Mus musculus [5] = assay: Antiinflammatory activity against MOG35-55 induced experimental autoimmune encephalomyelitis C57BL/6 mouse model assessed as reduction in clinical score at 30 mg/kg, po BID and measured for 28 days; format: functional
# Method in brief: (§1)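 EAE was induced in mice by immunization with myelin oligodendrocyte glycoprotein (MOG). Compounds were dosed twice daily (BID), with DMF dosed BID as control. Clinical scores were followed over the study and reported as mean with SEM. Efficacy is expressed as % reduction in clinical score.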
# Mus musculus [6] = assay: Antiinflammatory activity against MOG35-55 induced experimental autoimmune encephalomyelitis C57BL/6 mouse model assessed as reduction in clinical score at 10 mg/kg, po BID and measured for 28 days; format: functional; settings: C57BL/6, 672 h, time 28 day; method in brief: as §1
# [7] = molecular target: T3, Nuclear factor erythroid 2-related factor 2 (Homo sapiens, UniProt Q16236); assay: Activation of Nrf2 in human PathHunter U2OS Keap1-Nrf2 cells assessed as Nrf2 nuclear translocation by chemiluminescent assay; format: cell-based
# T3 sequence (Q16236 whole entry): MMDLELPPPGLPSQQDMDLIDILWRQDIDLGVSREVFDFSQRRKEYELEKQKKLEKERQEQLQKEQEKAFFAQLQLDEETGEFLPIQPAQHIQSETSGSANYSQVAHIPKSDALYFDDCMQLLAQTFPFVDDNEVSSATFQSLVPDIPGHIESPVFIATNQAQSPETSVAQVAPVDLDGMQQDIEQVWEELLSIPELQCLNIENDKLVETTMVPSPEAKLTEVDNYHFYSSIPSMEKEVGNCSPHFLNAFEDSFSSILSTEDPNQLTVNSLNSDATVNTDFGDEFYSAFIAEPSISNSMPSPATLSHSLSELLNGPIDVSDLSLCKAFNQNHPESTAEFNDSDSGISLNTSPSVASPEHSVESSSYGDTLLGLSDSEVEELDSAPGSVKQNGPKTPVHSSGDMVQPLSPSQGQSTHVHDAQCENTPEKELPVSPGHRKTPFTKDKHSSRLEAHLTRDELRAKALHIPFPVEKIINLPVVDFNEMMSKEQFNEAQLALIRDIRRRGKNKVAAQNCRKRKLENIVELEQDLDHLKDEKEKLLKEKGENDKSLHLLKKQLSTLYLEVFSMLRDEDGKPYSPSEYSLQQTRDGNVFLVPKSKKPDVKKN
# [8] = molecular target: T1, Voltage-gated inwardly rectifying potassium channel KCNH2; assay: Inhibition of hERG assessed as inhibition of channel current at 60 uM by manual patch clamp analysis; format: toxicity
# [9] = Mutagenicity in Salmonella typhimurium by Ames test; format: toxicity; settings: salmonella enterica subsp. enterica serovar typhimurium
# [10] = molecular target: T1, Voltage-gated inwardly rectifying potassium channel KCNH2; assay: Inhibition of hERG assessed as inhibition of channel current at 200 uM by manual patch clamp analysis; format: toxicity
# [11] = Metabolic stability of the compound in mouse plasma; format: ADME, cell-free
# Mus musculus [12] = assay: Antiinflammatory activity against MOG35-55 induced experimental autoimmune encephalomyelitis C57BL/6 mouse model assessed as reduction in clinical score at 60 mg/kg, po BID and measured for 28 days; format: functional; settings: C57BL/6, 672 h, time 28 day; method in brief: as §1
# Mus musculus [13] = assay: Increase in Nrf2 level in thymus of MOG35-55 induced experimental autoimmune encephalomyelitis C57BL/6 mouse model at 60 to 90 mg/kg, po measured for 8 hrs; format: functional, organism-based; settings: dose 60-90 mg/kg
# Method in brief: (§2)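 After the EAE study, mouse thymus was analysed for Nrf2 levels by Western blot, following BID dosing at 60 and 90 mg/kg, or at 75 mg/kg for the DMF control. Nrf2 increase was assessed over an 8 h period.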
# Mus musculus [14] = assay: Increase in Nrf2 level in thymus of MOG35-55 induced experimental autoimmune encephalomyelitis C57BL/6 mouse model at 75 mg/kg, po measured for 8 hrs; format: functional, organism-based; method in brief: as §2
# [15] = molecular target: T4, Nuclear factor erythroid 2-related factor 2 (Homo sapiens) (UniProt Q16236); assay: Activation of Nrf2 in human THP-1 cells assessed as increase in HO-1 expression at 0.08 to 10 uM by western blot analysis; format: cell-based; settings: filed as activator, dose 0.08-10 µM
# T4 sequence (whole entry): T3 sequence (Q16236 whole entry)
# Method in brief: (§3)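 THP-1 cells were exposed to a range of compound concentrations. Cellular Nrf2 and HO-1 expression were detected by Western blot.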
# [16] = molecular target: T4, Nuclear factor erythroid 2-related factor 2 (Homo sapiens); assay: Activation of Nrf2 in human THP-1 cells assessed as increase in cellular Nrf2 level at 0.08 to 10 uM by western blot analysis; format: cell-based; settings: filed as activator, dose 0.08-10 µM; method in brief: as §3
# Mus musculus [17] = assay: Antiinflammatory activity against MOG35-55 induced experimental autoimmune encephalomyelitis C57BL/6 mouse model assessed as reduction in clinical score at 75 mg/kg, po BID and measured for 28 days; format: functional; settings: C57BL/6, 672 h, time 28 day; method in brief: as §1
# T1 sequence (Q12809 whole entry): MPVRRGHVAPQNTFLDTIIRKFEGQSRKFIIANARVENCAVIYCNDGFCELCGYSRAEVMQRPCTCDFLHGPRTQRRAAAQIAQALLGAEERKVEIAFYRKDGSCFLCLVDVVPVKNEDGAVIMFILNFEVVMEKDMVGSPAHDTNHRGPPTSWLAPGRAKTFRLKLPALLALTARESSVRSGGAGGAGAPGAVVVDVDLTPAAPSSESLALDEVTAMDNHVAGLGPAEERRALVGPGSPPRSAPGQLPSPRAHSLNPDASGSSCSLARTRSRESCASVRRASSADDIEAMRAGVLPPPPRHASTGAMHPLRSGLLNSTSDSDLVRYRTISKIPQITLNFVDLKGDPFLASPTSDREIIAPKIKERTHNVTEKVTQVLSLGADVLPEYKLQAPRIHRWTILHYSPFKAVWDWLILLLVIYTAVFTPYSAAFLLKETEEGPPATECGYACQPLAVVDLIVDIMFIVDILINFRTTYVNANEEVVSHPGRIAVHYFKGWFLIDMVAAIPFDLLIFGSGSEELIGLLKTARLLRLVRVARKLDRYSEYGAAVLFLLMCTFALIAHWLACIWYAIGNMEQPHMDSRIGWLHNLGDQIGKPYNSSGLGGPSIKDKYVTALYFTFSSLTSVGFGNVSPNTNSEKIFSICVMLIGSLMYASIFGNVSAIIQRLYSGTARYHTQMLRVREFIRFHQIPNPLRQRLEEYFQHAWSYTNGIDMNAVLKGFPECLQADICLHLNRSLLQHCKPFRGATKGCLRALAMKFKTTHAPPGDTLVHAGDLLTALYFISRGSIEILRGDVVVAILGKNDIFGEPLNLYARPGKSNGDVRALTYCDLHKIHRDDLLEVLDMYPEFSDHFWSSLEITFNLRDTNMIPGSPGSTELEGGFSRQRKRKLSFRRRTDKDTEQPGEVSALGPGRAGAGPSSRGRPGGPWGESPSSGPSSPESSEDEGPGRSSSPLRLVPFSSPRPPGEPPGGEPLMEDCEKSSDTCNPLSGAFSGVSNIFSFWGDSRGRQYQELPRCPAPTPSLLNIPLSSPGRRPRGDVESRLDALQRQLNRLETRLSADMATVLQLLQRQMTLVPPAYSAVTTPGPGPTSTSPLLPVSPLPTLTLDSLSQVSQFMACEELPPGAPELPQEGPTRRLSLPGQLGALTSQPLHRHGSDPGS
smiles,measurement,setting,value
COC(=O)/C=C/n1nnn(C)c1=O,inhibition (INH),[1],Active
Cc1ccc(S(=O)(=O)/C=C/n2nnn(C)c2=O)cc1,IC50,THP-1,0.19 µM
same,inhibition,[2],82%
same,Activity,[3],Active
same,inhibition,[4],74%
same,Activity,Mus musculus [5]; time 28.0 day,inactive
same,inhibition in vivo at 10 mg/kg,Mus musculus [6],40%
Cc1ccc(S(=O)(=O)/C=C/n2cnn(C)c2=O)cc1,IC50,THP-1,2.11 µM
COC(=O)/C=C/n1cnn(C)c1=O,IC50,THP-1,29.5 µM
same,EC50,[7],95.2 µM
COC(=O)/C=C/n1nn[nH]c1=O,IC50,THP-1,18 µM
same,EC50,[7],60.9 µM
same,inhibition (INH),[8],Active
same,Activity,[9],Toxic
COC(=O)/C=C/n1nnn(-c2cccnc2)c1=O,inhibition (INH),[10],Active
same,Activity,[9],Non-Toxic
same,Stability,[11],Unstable
Cn1ncn(/C=C/S(=O)(=O)c2ccccc2)c1=O,IC50,THP-1,2.12 µM
COC(=O)/C=C/C(=O)O [MONOMETHYL FUMARATE],IC50,THP-1,18.9 µM
same,EC50,[7],127 µM
Cn1cnn(/C=C/S(=O)(=O)c2ccccc2)c1=O,IC50,THP-1,3.49 µM
same,inhibition,[2],82%
same,inhibition in vivo at 60 mg/kg,Mus musculus [12],89%
same,inhibition,[4],74%
same,inhibition in vivo at 30 mg/kg,"Mus musculus [5]; C57BL/6, 672 h, time 28 day",41%
same,Activity,Mus musculus [13],Active
Cn1nnn(/C=C/S(=O)(=O)c2ccccc2)c1=O,IC50,THP-1,0.3 µM
O=c1n(/C=C/S(=O)(=O)c2ccccc2)nnn1-c1cccnc1,IC50,THP-1,0.02 µM
Cc1ccc(S(=O)(=O)/C=C/n2ncn(C)c2=O)cc1,IC50,THP-1,6.92 µM
COC(=O)/C=C/C(=O)OC [DIMETHYL FUMARATE],IC50,THP-1,10.6 µM
same,Activity,Mus musculus [14],Active
same,EC50,[7],7.93 µM
same,Activity,[15],Active
same,Activity,[16],Dose-Dependent Effect
same,inhibition in vivo at 75 mg/kg,Mus musculus [17],83%

# — ChEMBL document CHEMBL5390300, “Tuning the Reactivity of Nuclear Factor Erythroid 2-Related Factor 2 (Nrf2) Activators for Optimal in Vivo Efficacy” (ACS Med Chem Lett, 2023)
